The source made the active and inactive calls. No cut-off for these calls is given here.
What was measured:
WI-38 = experiment: Antiproliferative activity against human WI38 cells expressing FGFR after 72 hrs by SRB assay; format: cell-based; conditions: WI-38, 72 h
How it was run: (§1)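 Cells seeded and grown 24 h, then exposed to increasing compound concentrations for 72 h without medium change. Fixed with cold 10% TCA 1 h at 4 °C, stained 15 min with 4 mg/mL SRB in 1% acetic acid, rinsed, dye dissolved in 10 mM Tris base, A515 read. Inhibition = (1 − A515treated/A515control)×100; IC50 by Logit method from at least three independent tests.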

Calf thymus DNA = experiment: Binding affinity to calf thymus DNA at 20 uM by circular dichroism assay; format: nucleic-acid assay; conditions: Bos taurus
BXPC-3 = experiment: Antiproliferative activity against human BxPC3 cells expressing FGFR after 72 hrs by SRB assay; format: functional, cell-based; conditions: BXPC-3, 72 h; how it was run: as §1
T-24 = experiment: Antiproliferative activity against human T24 cells expressing FGFR after 72 hrs by SRB assay; format: functional, cell-based; conditions: T-24, 72 h; how it was run: as §1
[1] = target: T1, Fibroblast growth factor receptor 1 (Homo sapiens, UniProt P11362); experiment: Inhibition of FGFR1 using poly(Glu-Tyr)4:1 as substrate after 60 mins by ELISA
Target sequence in this assay (P11362 whole entry): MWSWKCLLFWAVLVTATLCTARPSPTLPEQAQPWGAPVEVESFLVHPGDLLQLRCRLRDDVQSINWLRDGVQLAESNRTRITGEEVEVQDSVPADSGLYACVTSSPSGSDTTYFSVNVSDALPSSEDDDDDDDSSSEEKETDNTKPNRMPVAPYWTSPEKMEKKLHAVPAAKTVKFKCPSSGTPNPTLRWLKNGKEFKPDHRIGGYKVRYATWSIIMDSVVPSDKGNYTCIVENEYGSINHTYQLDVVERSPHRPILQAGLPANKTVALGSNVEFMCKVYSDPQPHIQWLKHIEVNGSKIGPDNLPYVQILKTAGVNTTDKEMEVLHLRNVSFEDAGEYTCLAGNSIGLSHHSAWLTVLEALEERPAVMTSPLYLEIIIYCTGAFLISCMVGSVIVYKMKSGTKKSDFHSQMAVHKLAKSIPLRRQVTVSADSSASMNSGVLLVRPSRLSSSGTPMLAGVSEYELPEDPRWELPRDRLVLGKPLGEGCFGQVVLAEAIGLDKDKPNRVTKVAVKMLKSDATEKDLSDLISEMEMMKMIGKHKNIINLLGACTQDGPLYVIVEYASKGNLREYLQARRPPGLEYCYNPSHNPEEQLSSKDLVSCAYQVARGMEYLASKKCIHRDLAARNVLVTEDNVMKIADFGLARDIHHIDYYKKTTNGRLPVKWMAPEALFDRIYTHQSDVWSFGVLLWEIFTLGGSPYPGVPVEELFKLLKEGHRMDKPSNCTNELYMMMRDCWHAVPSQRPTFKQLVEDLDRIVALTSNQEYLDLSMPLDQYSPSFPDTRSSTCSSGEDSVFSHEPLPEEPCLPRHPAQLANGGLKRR

[2] = target: Tyrosine-protein kinase ABL1 (Homo sapiens, UniProt P00519); experiment: Inhibition of Abl using poly(Glu-Tyr)4:1 as substrate after 60 mins by ELISA
How it was run: (§2)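 Wells precoated with 20 μg/mL poly(Glu,Tyr)4:1. Detected with PY99 anti-phosphotyrosine, then HRP anti-mouse IgG and o-phenylenediamine/H2O2; stopped with H2SO4, A490. Duplicates per concentration; IC50 from inhibition curves, at least three independent tests.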

Ephrin type-B receptor 2 = target: T2, Ephrin type-B receptor 2 (Homo sapiens, UniProt P29323); experiment: Inhibition of EphB2 expressed in Bac-to-Bac Baculovirus expression system using poly(Glu-Tyr)4:1 as substrate after 60 mins by ELISA; how it was run: as §2
T2 sequence (P29323 whole entry): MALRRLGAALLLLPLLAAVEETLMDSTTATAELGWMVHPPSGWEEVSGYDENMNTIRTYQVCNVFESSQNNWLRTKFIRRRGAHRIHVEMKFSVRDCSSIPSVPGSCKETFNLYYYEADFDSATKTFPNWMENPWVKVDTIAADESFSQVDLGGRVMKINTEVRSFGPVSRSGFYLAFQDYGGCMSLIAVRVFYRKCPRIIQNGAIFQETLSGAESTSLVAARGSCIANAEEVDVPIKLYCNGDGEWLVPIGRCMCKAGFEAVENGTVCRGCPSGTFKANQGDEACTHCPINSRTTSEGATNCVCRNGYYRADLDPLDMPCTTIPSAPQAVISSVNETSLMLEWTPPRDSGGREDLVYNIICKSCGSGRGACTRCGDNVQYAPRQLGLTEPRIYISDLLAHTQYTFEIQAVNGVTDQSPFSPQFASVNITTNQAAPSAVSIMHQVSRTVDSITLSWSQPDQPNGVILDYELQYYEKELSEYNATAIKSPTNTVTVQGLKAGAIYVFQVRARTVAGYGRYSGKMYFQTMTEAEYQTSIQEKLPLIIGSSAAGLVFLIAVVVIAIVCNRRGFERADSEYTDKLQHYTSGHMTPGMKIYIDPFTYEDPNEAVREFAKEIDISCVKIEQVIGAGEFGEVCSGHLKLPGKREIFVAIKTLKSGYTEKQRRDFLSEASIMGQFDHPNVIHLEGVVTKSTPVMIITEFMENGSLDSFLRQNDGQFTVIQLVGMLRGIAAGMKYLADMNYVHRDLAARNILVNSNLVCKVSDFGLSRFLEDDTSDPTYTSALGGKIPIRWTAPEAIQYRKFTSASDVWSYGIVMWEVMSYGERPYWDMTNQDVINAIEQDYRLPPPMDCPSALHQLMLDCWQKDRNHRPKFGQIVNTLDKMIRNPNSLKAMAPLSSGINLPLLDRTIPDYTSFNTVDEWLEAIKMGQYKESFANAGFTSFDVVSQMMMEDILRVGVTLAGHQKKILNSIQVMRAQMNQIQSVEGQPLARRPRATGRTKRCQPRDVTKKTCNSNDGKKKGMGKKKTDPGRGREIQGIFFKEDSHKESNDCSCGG

[3] = target: Proto-oncogene tyrosine-protein kinase Src (Homo sapiens, UniProt P12931); experiment: Inhibition of c-Src expressed in Bac-to-Bac Baculovirus expression system using poly(Glu-Tyr)4:1 as substrate after 60 mins by ELISA; how it was run: as §2
[4] = target: Platelet-derived growth factor receptor beta (Homo sapiens, UniProt P09619); experiment: Inhibition of PDGFRbeta using poly(Glu-Tyr)4:1 as substrate after 60 mins by ELISA; how it was run: as §2
[5] = target: Fibroblast growth factor receptor 4 (Homo sapiens, UniProt P22455); experiment: Inhibition of FGFR4 using poly(Glu-Tyr)4:1 as substrate after 60 mins by ELISA; how it was run: as §2
[6] = target: Fibroblast growth factor receptor 3 (Homo sapiens, UniProt P22607); experiment: Inhibition of FGFR3 using poly(Glu-Tyr)4:1 as substrate after 60 mins by ELISA; how it was run: as §2
[7] = target: T1, Fibroblast growth factor receptor 1; experiment: Inhibition of FGFR1 in human BxPC3 cells assessed as reduction of Erk1/2 phosphorylation after 12 hrs by Western blot analysis; format: cell-based; conditions: BXPC-3
How it was run: (§3)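 BxPC3 cells plated at 3 × 10^5 per well, serum-starved 24 h, then treated 12 h with compound (1.25, 2.5, 5, 10 μM). Whole-cell lysates run on 10% SDS-PAGE and immunoblotted for phospho-FGFR1 (Tyr653/654), phospho-Erk1/2 (T202/Y204), phospho-Akt and totals, with GAPDH loading control.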
Target sequence in this assay (P11362 22-822 limits assumed): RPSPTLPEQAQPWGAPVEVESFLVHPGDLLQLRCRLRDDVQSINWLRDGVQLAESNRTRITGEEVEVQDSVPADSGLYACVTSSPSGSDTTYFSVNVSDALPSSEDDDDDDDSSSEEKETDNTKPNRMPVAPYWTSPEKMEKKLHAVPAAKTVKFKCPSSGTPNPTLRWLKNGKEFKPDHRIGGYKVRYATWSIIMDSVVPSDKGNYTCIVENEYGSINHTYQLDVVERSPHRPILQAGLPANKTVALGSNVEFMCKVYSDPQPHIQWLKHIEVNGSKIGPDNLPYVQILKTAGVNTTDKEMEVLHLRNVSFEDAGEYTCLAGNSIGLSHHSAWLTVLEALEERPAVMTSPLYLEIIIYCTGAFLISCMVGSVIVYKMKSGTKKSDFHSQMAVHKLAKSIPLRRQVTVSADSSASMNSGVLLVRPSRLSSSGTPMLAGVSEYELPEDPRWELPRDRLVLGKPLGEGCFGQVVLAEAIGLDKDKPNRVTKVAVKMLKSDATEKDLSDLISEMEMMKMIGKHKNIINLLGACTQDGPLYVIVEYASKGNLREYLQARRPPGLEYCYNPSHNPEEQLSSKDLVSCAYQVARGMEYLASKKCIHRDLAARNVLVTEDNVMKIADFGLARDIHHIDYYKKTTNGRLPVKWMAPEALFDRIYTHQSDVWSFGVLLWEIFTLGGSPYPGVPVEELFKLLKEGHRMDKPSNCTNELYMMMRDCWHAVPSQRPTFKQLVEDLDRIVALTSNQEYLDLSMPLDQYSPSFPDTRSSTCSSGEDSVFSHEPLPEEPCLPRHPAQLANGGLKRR

[8] = target: T1, Fibroblast growth factor receptor 1; experiment: Inhibition of FGFR1 in human BxPC3 cells assessed as reduction of Erk1/2 phosphorylation at 10 uM after 12 hrs by Western blot analysis; format: cell-based; conditions: BXPC-3; how it was run: as §3
Target sequence in this assay (P11362 22-822 limits assumed): as above

[9] = target: T1, Fibroblast growth factor receptor 1; experiment: Inhibition of FGFR1 in human BxPC3 cells assessed as reduction of Akt phosphorylation at 10 uM after 12 hrs by Western blot analysis; format: cell-based; conditions: BXPC-3; how it was run: as §3
Target sequence in this assay (P11362 22-822 limits assumed): as above

[10] = target: Insulin-like growth factor 1 receptor (Homo sapiens, UniProt P08069); experiment: Inhibition of IGF1R expressed in Bac-to-Bac Baculovirus expression system using poly(Glu-Tyr)4:1 as substrate after 60 mins by ELISA; how it was run: as §2
[11] = target: Fibroblast growth factor receptor 2 (Homo sapiens, UniProt P21802); experiment: Inhibition of FGFR2 using poly(Glu-Tyr)4:1 as substrate after 60 mins by ELISA; how it was run: as §2
[12] = target: Macrophage-stimulating protein receptor (Homo sapiens, UniProt Q04912); experiment: Inhibition of RON expressed in Bac-to-Bac Baculovirus expression system using poly(Glu-Tyr)4:1 as substrate after 60 mins by ELISA; how it was run: as §2
[13] = target: Vascular endothelial growth factor receptor 1 (Homo sapiens, UniProt P17948); experiment: Inhibition of VEGFR1 using poly(Glu-Tyr)4:1 as substrate measured after 60 mins by ELISA; how it was run: as §2
[14] = target: Mast/stem cell growth factor receptor Kit (Homo sapiens, UniProt P10721); experiment: Inhibition of c-kit expressed in Bac-to-Bac Baculovirus expression system using poly(Glu-Tyr)4:1 as substrate after 60 mins by ELISA; how it was run: as §2
[15] = target: Proto-oncogene tyrosine-protein kinase receptor Ret (Homo sapiens, UniProt P07949); experiment: Inhibition of RET expressed in Bac-to-Bac Baculovirus expression system using poly(Glu-Tyr)4:1 as substrate after 60 mins by ELISA; how it was run: as §2
[16] = target: Vascular endothelial growth factor receptor 2 (Homo sapiens, UniProt P35968); experiment: Inhibition of VEGFR2 expressed in Bac-to-Bac Baculovirus expression system using poly(Glu-Tyr)4:1 as substrate after 60 mins by ELISA; how it was run: as §2
Ephrin type-A receptor 2 = Ephrin type-A receptor 2 (Homo sapiens, UniProt P29317); experiment: Inhibition of EphA2 expressed in Bac-to-Bac Baculovirus expression system using poly(Glu-Tyr)4:1 as substrate after 60 mins by ELISA; how it was run: as §2
[17] = target: Platelet-derived growth factor receptor alpha (Homo sapiens, UniProt P16234); experiment: Inhibition of PDGFRalpha using poly(Glu-Tyr)4:1 as substrate after 60 mins by ELISA; how it was run: as §2

Vascular endothelial growth factor receptor 1, sequence (P17948 whole entry): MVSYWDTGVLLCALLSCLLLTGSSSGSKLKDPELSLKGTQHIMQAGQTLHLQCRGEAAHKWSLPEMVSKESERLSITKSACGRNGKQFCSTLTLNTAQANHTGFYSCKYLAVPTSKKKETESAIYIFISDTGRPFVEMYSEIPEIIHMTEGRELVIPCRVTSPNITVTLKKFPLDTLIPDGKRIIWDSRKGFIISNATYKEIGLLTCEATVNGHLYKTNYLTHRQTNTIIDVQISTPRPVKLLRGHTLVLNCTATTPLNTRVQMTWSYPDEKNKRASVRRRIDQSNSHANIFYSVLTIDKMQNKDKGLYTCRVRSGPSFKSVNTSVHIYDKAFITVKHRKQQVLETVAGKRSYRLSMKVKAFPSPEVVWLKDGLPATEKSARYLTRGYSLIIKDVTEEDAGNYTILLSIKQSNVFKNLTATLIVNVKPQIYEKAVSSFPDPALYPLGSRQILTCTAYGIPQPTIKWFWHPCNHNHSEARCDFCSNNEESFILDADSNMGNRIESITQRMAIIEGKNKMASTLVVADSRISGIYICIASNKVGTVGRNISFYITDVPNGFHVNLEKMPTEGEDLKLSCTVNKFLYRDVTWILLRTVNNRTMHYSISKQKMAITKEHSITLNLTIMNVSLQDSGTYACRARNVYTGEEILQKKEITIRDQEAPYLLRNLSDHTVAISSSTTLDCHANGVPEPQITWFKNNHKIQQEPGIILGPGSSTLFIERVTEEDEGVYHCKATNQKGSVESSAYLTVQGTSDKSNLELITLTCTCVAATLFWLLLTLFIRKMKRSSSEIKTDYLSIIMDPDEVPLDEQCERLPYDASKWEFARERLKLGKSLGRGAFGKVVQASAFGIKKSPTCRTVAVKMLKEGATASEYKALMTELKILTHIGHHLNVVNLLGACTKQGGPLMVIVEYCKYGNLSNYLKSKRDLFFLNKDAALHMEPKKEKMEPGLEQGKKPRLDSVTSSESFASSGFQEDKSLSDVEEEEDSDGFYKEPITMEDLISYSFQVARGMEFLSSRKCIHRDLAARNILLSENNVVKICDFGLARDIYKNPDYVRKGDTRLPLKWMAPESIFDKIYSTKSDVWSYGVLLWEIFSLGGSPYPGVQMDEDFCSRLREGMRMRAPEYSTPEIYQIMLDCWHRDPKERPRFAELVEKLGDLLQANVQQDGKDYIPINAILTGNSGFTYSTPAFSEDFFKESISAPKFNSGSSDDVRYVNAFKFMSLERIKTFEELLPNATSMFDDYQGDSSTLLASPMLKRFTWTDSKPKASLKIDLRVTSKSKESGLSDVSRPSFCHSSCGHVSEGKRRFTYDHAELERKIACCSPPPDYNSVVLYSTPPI
Insulin-like growth factor 1 receptor, sequence (P08069 31-736 limits assumed): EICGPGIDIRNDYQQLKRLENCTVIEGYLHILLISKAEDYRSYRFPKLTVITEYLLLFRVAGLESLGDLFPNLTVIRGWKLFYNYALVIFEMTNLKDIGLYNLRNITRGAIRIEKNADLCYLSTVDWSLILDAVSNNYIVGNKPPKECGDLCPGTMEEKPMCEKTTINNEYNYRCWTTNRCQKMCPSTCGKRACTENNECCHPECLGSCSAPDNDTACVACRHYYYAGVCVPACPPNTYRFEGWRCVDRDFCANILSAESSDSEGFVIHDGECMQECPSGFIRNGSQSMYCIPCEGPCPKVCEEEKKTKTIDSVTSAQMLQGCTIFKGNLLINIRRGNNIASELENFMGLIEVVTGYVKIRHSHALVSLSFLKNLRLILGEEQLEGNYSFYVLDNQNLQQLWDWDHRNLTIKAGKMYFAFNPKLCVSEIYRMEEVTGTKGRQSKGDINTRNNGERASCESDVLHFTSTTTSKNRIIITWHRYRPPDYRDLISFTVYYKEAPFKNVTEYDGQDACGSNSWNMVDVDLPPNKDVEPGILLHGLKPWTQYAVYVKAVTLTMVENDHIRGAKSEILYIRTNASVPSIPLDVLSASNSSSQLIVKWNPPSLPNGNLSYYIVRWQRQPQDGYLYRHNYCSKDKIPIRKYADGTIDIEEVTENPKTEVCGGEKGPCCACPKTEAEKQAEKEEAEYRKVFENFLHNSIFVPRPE
Insulin-like growth factor 1 receptor, sequence (P08069 741-1367 limits assumed): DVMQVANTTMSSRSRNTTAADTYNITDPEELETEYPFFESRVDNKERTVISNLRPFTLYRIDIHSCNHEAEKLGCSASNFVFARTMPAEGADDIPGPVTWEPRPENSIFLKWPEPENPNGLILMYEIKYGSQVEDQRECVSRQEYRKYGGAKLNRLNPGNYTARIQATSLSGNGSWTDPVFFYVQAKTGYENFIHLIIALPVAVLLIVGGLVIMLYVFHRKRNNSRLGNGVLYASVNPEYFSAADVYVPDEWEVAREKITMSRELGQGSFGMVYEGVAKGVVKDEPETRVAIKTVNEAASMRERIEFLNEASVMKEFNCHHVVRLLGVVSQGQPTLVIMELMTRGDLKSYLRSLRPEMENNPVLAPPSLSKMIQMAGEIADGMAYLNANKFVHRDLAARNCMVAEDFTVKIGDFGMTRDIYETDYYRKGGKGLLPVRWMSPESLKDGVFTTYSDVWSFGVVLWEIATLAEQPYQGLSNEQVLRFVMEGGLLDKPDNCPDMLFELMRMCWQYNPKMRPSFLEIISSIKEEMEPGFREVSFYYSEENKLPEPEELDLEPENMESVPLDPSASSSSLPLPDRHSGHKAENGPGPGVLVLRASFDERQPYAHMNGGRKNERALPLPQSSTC
Proto-oncogene tyrosine-protein kinase Src, sequence (P12931 2-536 limits assumed): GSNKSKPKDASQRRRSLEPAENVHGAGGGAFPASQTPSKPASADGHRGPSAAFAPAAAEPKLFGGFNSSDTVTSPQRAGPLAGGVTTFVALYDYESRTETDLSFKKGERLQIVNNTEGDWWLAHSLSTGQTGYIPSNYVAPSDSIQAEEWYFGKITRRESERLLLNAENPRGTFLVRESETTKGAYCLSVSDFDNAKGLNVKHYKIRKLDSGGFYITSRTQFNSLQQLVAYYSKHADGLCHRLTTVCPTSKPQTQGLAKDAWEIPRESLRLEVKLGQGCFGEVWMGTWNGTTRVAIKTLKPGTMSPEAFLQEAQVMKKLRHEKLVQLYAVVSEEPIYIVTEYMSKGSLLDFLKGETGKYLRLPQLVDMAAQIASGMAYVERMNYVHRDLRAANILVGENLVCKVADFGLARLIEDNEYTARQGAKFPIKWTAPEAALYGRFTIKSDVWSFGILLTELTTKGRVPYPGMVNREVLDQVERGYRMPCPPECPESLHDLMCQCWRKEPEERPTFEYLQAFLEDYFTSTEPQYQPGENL

SMILES | IC50 (WI-38) [µM] | IC50 (BXPC-3) [µM] | IC50 (T-24) [µM] | IC50 [1] [µM] | other results
C=CCOC(=O)C1=C2C(=NC1=O)c1cccc3c(SCCC)ccc2c13 | 33.2 | 12.9 | 13.1 | > 10 | Activity (Calf thymus DNA): Active
CCOC(=O)C1=C2C(=NC1=O)c1cccc3cccc2c13 | 6.2 | 4.7 | 2.9 | 0.074 | IC50 [2]: > 10 µM; IC50 (Ephrin type-B receptor 2): > 10 µM; IC50 [3]: > 10 µM; IC50 [4]: > 10 µM; IC50 [5]: > 10 µM; IC50 [6]: 4.6 µM; inhibition [7]: Dose-dependent effect; inhibition [8]: Active; inhibition [9]: inactive; IC50 [10]: > 10 µM; IC50 [11]: > 10 µM; IC50 [12]: > 10 µM; IC50 [13]: 3.2 µM; IC50 [14]: > 10 µM; IC50 [15]: > 10 µM; IC50 [16]: > 10 µM; IC50 (Ephrin type-A receptor 2): > 10 µM; IC50 [17]: > 10 µM
CCOC(=O)C1=C2C(=NC1=O)c1cccc3c(SC(C)C4(C)CSCO4)ccc2c13 (centres undefined) |  |  |  | > 10 | 
CCCSc1ccc2c3c(cccc13)C1=NC(=O)C(C#N)=C12 |  |  |  | > 10 | 
CC(Sc1ccc2c3c(cccc13)C1=NC(=O)C(C#N)=C12)C1(C)CSCO1 (centres undefined) |  |  |  | 3.6 | 
N#CC1=C2C(=NC1=O)c1cccc3cccc2c13 | 21.7 | 25 | 13.3 | 4.5 | 
CCOC(=O)C1=C2C(=NC1=O)c1cccc3c(SCCc4cnccn4)ccc2c13 |  |  |  | 2.1 | 
O=C(COC(=O)C1=C2C(=NC1=O)c1cccc3cccc2c13)OCC(F)(F)C(F)(F)F | 48.3 | 23.3 | 19 | 0.077 | 
CCOC(=O)C1=C2C(=NC1=O)c1cccc3c(SC4CCOC4C)ccc2c13 (centres undefined) |  |  |  | > 10 | 
N#CC1=C2C(=NC1=O)c1cccc3c(SCCN4CCSC4)ccc2c13 |  |  |  | > 10 | 
CCCSC(=O)COC(=O)C1=C2C(=NC1=O)c1cccc3c(SCCC)ccc2c13 | > 100 | 56.3 | 79.1 | > 10 | 
CCCSc1ccc2c3c(cccc13)C1=NC(=O)C(C(=O)OCC(=O)OCC(F)(F)C(F)(F)F)=C12 | 58.8 | 54.1 | > 100 | > 10 | 
C=CCSc1ccc2c3c(cccc13)C1=NC(=O)C(C(=O)OCC(=O)OCC(F)(F)C(F)(F)F)=C12 | 45.6 | 38.5 | 86.4 | 0.424 | 
CCOC(=O)C1=C2C(=NC1=O)c1cccc3c(SCCN4CCSC4)ccc2c13 |  |  |  | > 10 | 

— ChEMBL document CHEMBL1781995, “Acenaphtho[1,2-b]pyrrole-based selective fibroblast growth factor receptors 1 (FGFR1) inhibitors: design, synthesis, and biological activity” (J Med Chem, 2011)
